Shown are actives, neighbours in structure and some others; about 0.99% of the full set was active somewhere.
GC-B act: human GC-B receptor activators, primary screen, HEK293 GC-B cells, cGMP TR-FRET, EC30 CNP | 0% at EC30 CNP, 100% saturating CNP | activation, % at 10 µM | 0.11% of 370,000 active;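 active means activation at 10 µM reaching about 35% in either raw or pattern-adjusted values, limit read from the data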
NSD2 HMT inh: NSD2 histone methyltransferase inhibitors, primary screen, biochemical, AlphaScreen, single concentration, set 2; inhibition, % at 12.5 µM; 0.54% of 310,000 active; AID 743445, 2014; Histone-lysine N-methyltransferase NSD2 (Homo sapiens), O96028; NSD2 peptide methylation, 120 min; in the data active means inhibition above about 50%
Target sequence (O96028 whole entry, looked up): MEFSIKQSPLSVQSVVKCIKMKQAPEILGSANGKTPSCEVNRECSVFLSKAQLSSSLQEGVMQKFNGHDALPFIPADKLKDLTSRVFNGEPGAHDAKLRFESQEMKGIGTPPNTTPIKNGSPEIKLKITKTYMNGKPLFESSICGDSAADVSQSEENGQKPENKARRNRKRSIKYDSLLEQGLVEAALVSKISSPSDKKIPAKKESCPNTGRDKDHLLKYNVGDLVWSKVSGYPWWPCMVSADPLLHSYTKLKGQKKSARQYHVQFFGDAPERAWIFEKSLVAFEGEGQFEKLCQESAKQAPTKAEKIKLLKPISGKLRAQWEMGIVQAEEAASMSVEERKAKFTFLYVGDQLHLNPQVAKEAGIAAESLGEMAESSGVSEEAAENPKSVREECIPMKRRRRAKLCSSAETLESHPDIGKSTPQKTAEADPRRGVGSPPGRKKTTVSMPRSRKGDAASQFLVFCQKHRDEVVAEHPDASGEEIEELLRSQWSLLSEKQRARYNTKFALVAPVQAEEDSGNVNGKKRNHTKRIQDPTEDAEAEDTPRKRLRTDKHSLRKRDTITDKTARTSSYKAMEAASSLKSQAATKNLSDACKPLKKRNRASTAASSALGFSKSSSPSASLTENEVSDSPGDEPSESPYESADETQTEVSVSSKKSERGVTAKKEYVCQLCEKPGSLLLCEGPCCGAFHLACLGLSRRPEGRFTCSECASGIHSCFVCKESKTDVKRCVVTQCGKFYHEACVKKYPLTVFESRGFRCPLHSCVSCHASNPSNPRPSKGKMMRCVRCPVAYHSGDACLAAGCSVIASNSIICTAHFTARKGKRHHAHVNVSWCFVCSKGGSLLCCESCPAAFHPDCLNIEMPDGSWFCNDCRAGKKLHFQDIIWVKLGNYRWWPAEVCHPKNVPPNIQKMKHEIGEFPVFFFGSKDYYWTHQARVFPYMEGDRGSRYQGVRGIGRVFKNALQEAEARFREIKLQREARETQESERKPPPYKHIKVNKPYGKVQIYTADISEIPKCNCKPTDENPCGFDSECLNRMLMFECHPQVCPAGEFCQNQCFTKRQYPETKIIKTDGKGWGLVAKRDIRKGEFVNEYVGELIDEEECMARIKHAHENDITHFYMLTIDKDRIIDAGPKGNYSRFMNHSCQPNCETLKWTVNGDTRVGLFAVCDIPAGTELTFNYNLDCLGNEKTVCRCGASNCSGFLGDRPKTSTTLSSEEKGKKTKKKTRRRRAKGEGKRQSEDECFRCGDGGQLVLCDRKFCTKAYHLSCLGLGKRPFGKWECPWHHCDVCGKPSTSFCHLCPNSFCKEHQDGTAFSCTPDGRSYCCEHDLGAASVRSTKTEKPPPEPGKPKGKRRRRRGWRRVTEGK
NPR1 activator: GC-A stimulated cGMP production enhancers – HEK293 GC-A cells, cGMP TR-FRET, EC30 ANP, primary screen; Atrial natriuretic peptide receptor 1 (Homo sapiens), P16066; 0% at EC30 ANP, 100% saturating ANP; activation, % at 10 µM; 0.14% of 370,000 active; AID 1671463, 2021; in the data active means activation above about 40%
CaV13 FRET inh: Disruptors of the CACNA1D IQ motif to Ca2+-dependent inactivation inhibitor domain association, primary screening, Förster resonance energy transfer in intact living … | HEK cells, CFP/YFP FRET ICDI-IQ, plate reader, 10 min; percent FRET-ratio fall versus neutral wells | 0.098% of 340,000 active | inhibition, % at 12.3 µM | AID 743397;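 active means mean replicate inhibition of at least 30% and at least 1% of replicates passing that level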;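 further: 0% = median of the neutral control wells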
Casp6 inh: human caspase-6 inhibitors, primary screen, biochemical, VEID-R110 fluorescence, single point, set 2; purified caspase-6, Z-VEID-R110 cleavage fluorescence; inhibition, % at 12.5 µM; 0.53% of 350,000 active; AID 686996, 2013;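 active means mean inhibition across replicates at least about 35%, with every replicate also reaching that limit, limit read from the data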;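 further: 0% = median of neutral control wells and 100% = no fluorescence left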
FN deposition inh: inhibitors of fibronectin matrix deposition, primary screen, AH1F cells, Alexa488-fibronectin fluorescence, plate reader | 0.086% of 350,000 active | inhibition, % at 12.6 µM | AH1F fibroblasts, overnight;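 active means mean inhibition across replicates of 30% or more, regardless of how many single replicates reach that level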;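 further: positive control wells lacked labelled fibronectin entirely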
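Measured by – fluorescence 485/525 nm · System – AH1F fibroblast monolayer, labelled fibronectin deposition · Amount – 10000 cells per well · Buffer or medium – serum-reduced DMEM (2% serum) · Doses – single dose, pinned · Also added – fluorescent fibronectin at 24 nM final · Schedule – 1 h cell attachment, overnight exposure to compound and label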
* marks the source's active call; other numbers are inactive results.

For C=C[C@]1(C)C=C2C(=O)[C@@]3(O)OC(=O)[C@@]4(CCCC(C)(C)[C@H]34)[C@@]2(O)CC1 the results were GC-B act -1, NPR1 activator -6, CaV13 FRET inh -6, Casp6 inh 37* and FN deposition inh 1.
`CSCC[C@H](NC(=O)[C@H](Cc1ccccc1)n1c(=O)[nH]c2ccccc2c1=O)C(=O)N1CCC[C@H]1C(=O)O` gave GC-B act 83*, NPR1 activator 6 and Casp6 inh 4.
Screening Cc1cccc(C)c1N=Nc1c(C)cc(O)cc1C returned GC-B act -14, NSD2 HMT inh 58*, NPR1 activator -11, CaV13 FRET inh -19, Casp6 inh 3 and FN deposition inh 14.
O=C(N/C=C/c1ccco1)NCc1ccccc1 was read as GC-B act -3, NSD2 HMT inh 21, NPR1 activator 0, CaV13 FRET inh -4, Casp6 inh 42* and FN deposition inh -1.
Screening O=C(/C=C/c1ccc(Br)o1)OCc1nc2ccsc2c(=O)[nH]1 returned Casp6 inh 38*.
For C[C@@H]1CCCCO[C@@H](CN(C)S(=O)(=O)c2cccs2)[C@@H](C)CN([C@@H](C)CO)C(=O)c2cc(NC(=O)C3CCCCC3)ccc2O1 the results were Casp6 inh -1.
Screening C=CCSc1nc2c(c(=O)[nH]c(=O)n2C)n1Cc1ccc(C)cc1 returned GC-B act 38*, NPR1 activator 24, CaV13 FRET inh -6, Casp6 inh -2 and FN deposition inh 6.
`CC(C)(C)[C@H]1CCC(=O)N([C@H](CSc2ccccc2)Cc2ccccc2)CC1` gave GC-B act -1, NPR1 activator -1, CaV13 FRET inh 34*, Casp6 inh 0 and FN deposition inh -6.
COCCNC(=O)C[C@@H]1CC[C@@H](NC(=O)NC2CCCCC2)[C@H](CO)O1 was read as Casp6 inh 3.
`Cc1cccc(C)c1OCc1nc2ccccc2[nH]1` gave GC-B act -2, NSD2 HMT inh -3, NPR1 activator -2, CaV13 FRET inh -1, Casp6 inh 43* and FN deposition inh 4.
CCn1cnc2c1c(=O)n(CC(=O)OC)c(=O)n2Cc1ccccc1 was read as GC-B act 12, NSD2 HMT inh -2, NPR1 activator 4, CaV13 FRET inh -6, Casp6 inh -2 and FN deposition inh 2.
COc1ccc(C(=O)Nc2ccc(Cl)cc2C(=O)NCc2ccco2)cc1OC was read as GC-B act 39*, NSD2 HMT inh -1, NPR1 activator 33 and FN deposition inh 5.
`Cc1ccc(C2=NOC(=O)/C2=C\c2ccccc2)cc1` gave GC-B act 1, NSD2 HMT inh 14, NPR1 activator 7, CaV13 FRET inh -19, Casp6 inh 3 and FN deposition inh 1.
O=C(/C=C/c1ccc(Cl)cc1Cl)OCC(=O)N1CCCC1 was read as GC-B act -3, NSD2 HMT inh -3, NPR1 activator 41*, CaV13 FRET inh -4, Casp6 inh -1 and FN deposition inh -1.
Screening CCc1ccc(NC(=O)CSc2nnc(-c3ccco3)o2)cc1 returned GC-B act 2, NSD2 HMT inh -1, NPR1 activator 1, CaV13 FRET inh -7, Casp6 inh 5 and FN deposition inh 31*.
For C[C@H](CO)N1C[C@H](C)[C@H](CN(C)Cc2ccc(F)cc2)Oc2ncc(-c3ccc(F)cc3)cc2C1=O the results were FN deposition inh -14.
Cc1nc2ccc3nc(NC(=O)c4ccc5c(c4)OCCO5)sc3c2s1 was read as GC-B act 3, NSD2 HMT inh 0 and NPR1 activator 0.
Screening O=C(Nc1c(-c2ccc3c(c2)OCO3)[nH][nH]c1=O)c1ccccc1 returned GC-B act 1, NPR1 activator 1, CaV13 FRET inh -4, Casp6 inh 45* and FN deposition inh -2.
For Cn1cc(C(CC(=O)O)C(=O)O)c2ccccc21 (stereo unspecified) the results were GC-B act -2, NSD2 HMT inh 17, NPR1 activator 0, CaV13 FRET inh -8 and Casp6 inh 43*.
`CC(=O)Nc1cccc(C(=O)OCC(=O)NC(=O)Cc2ccccc2)c1` gave GC-B act 2, NSD2 HMT inh -2, NPR1 activator 3, CaV13 FRET inh -5, Casp6 inh 2 and FN deposition inh -1.
`Cc1ccc(-c2nc(NC(=O)c3nn(C)cc3[N+](=O)[O-])sc2C)cc1` gave GC-B act 4, NSD2 HMT inh 0, NPR1 activator 2, CaV13 FRET inh -6 and Casp6 inh -2.
For O=C(COC(=O)[C@@H]1CCCN1S(=O)(=O)c1ccc(Cl)cc1)NCC(F)(F)F the results were GC-B act 2, NSD2 HMT inh -1, NPR1 activator 2, CaV13 FRET inh -6 and FN deposition inh 2.
CC1CCCC(C)N1C(=O)C1CCCCC1 (stereo unspecified) was read as GC-B act 2, NPR1 activator 4, CaV13 FRET inh -2, Casp6 inh 59* and FN deposition inh 0.
`CCOC(=O)c1c(C)oc2c1cc(NS(=O)(=O)c1ccc(C(=O)O)cc1)c1ccccc12` gave GC-B act -2, NSD2 HMT inh 50, NPR1 activator 2, CaV13 FRET inh -2, Casp6 inh 62* and FN deposition inh 1.
For O=C(CCN1CCN(c2ccccc2)CC1)c1ccc(Cl)cc1 the results were GC-B act -4, NSD2 HMT inh 15, NPR1 activator 44*, CaV13 FRET inh -5, Casp6 inh 4 and FN deposition inh -1.
Screening C[C@@H]1CN([C@@H](C)CO)C(=O)c2cc(-c3ccccc3)cnc2O[C@H]1CN(C)C(=O)c1cccc(F)c1 returned FN deposition inh -25.
Screening Cc1ccc(-c2ccc(CN3C(C)C(=O)N(Cc4cn(CCC5OCCO5)nn4)CCS3(=O)=O)cc2)cc1 (stereo unspecified) returned GC-B act 1, NPR1 activator 0, CaV13 FRET inh -8, Casp6 inh 5 and FN deposition inh -9.

Compound activity: PubChem, several laboratories
